# According to ChEMBL document CHEMBL3124905, “Isothiocoumarin-3-carboxylic acid derivatives: synthesis, anticancer and antitrypanosomal activity evaluation” (Eur J Med Chem, 2014):
# Active and inactive are the calls of the source. The calls are words filed in the database; no cut-off is given here.
# Key:
# SR = assay: Growth inhibition of human SR cells after 48 hrs by SRB assay; type: functional
# In short: (§1)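 NCI ~60-cell-line five-dose screen. Cells were preincubated 24-48 h, then given compound at 10-fold dilutions from 10^-4 to 10^-8 M with 48 h continuous exposure. SRB protein stain was read by absorbance at time zero, in untreated control and with drug. GI50 was derived from [(Ti-Tz)/(C-Tz)]x100=50, TGI from Ti=Tz, and LC50 from [(Ti-Tz)/Tz]x100=-50.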
# SF-268 = assay: Anticancer activity against human SF268 cells assessed as cell growth at 100 uM after 48 hrs by SRB assay; type: functional; conditions: SF-268, 48 h, read-out: Activity
# In short: (§2)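 NCI one-dose primary screen on a three-line panel (breast MCF7, lung NCI-H460, CNS SF-268). Cells were inoculated and preincubated 24–48 h, then exposed to a single concentration of 10−4 M for 48 h. The endpoint was sulforhodamine B protein staining, and results are expressed as percent growth relative to untreated control cells. Negative values denote cytotoxicity.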
# MCF7 = assay: Anticancer activity against human MCF7 cells assessed as cell growth at 100 uM after 48 hrs by SRB assay; type: functional; conditions: MCF7, 48 h, read-out: Activity; in short: as §2
# [1] = (§3) Growth inhibition of human SF539 cells after 48 hrs by SRB assay; type: functional; conditions: SF-539, 48 h
# In short: (§4)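 NCI five-dose assay against the ~60-cell-line panel (nine cancer types). Tenfold dilutions from 10−4 to 10−8 M were used with continuous 48-h exposure and SRB absorbance readout. Percent growth was computed from time-zero, control and treated absorbances. GI50 is the concentration giving 50% lower net protein increase than controls. Values not reached are reported as beyond the tested range.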
# NCI-H460 [2] = assay: Anticancer activity against human NCI-H460 cells assessed as cell growth at 100 uM after 48 hrs by SRB assay; type: functional; conditions: NCI-H460, 48 h, read-out: Activity; in short: as §2
# HOP69 = assay: Growth inhibition of human […] cells after 48 hrs by SRB assay; type: functional; in short: as §4
# HOP-92 = assay: Growth inhibition of human HOP92 cells after 48 hrs by SRB assay; type: functional; in short: as §4
# ACHN = assay: Growth inhibition of human ACHN cells after 48 hrs by SRB assay; type: functional; in short: as §4
# U-251 = assay: Growth inhibition of human U251 cells after 48 hrs by SRB assay; type: functional; in short: as §1
# OVCAR-8 = assay: Growth inhibition of human OVCAR8 cells after 48 hrs by SRB assay; type: functional; in short: as §4
# SNB- = assay: Growth inhibition of human SNB cells after 48 hrs by SRB assay; type: functional; in short: as §4
# NCI-H522 = assay: Growth inhibition of human NCI-H522 cells after 48 hrs by SRB assay; type: functional; in short: as §4
# NCI/ADR-RES = assay: Growth inhibition of human NCI/ADR-RES cells after 48 hrs by SRB assay; type: functional; in short: as §4
# RXF 393 = assay: Growth inhibition of human RXF393 cells after 48 hrs by SRB assay; type: functional; in short: as §4
# HCC 2998 = assay: Growth inhibition of human HCC2998 cells after 48 hrs by SRB assay; type: functional; in short: as §4
# CCRF-CEM = assay: Growth inhibition of human CCRF-CEM cells after 48 hrs by SRB assay; type: functional; in short: as §4
# A549 = assay: Growth inhibition of human A549/ATCC cells after 48 hrs by SRB assay; type: functional; in short: as §4
# UACC-257 = assay: Growth inhibition of human UACC257 cells after 48 hrs by SRB assay; type: functional; in short: as §1
# Hs-578T = assay: Growth inhibition of human Hs 578T cells after 48 hrs by SRB assay; type: functional; in short: as §4
# EKVX = assay: Growth inhibition of human EKVX cells after 48 hrs by SRB assay; type: functional; in short: as §4
# 786-0 [3] = assay: Growth inhibition of human 786-O cells after 48 hrs by SRB assay; type: functional; in short: as §4
# SF-539 = assay: as §3; type: functional; in short: as §4
# KM12 = assay: Growth inhibition of human KM12 cells after 48 hrs by SRB assay; type: functional; in short: as §4
# RPMI18226 = assay: Growth inhibition of human […] cells after 48 hrs by SRB assay; type: functional; in short: as §4
# OVCAR-4 = assay: Growth inhibition of human OVCAR4 cells after 48 hrs by SRB assay; type: functional; in short: as §4
# SF-295 = assay: Growth inhibition of human SF295 cells after 48 hrs by SRB assay; type: functional; in short: as §4
# [4] = test system: Trypanosoma brucei brucei; assay: Antitrypanosomal activity against bloodstream form of Trypanosoma brucei brucei strain 90-13 assessed as inhibition of parasite growth at 1 ug/ml after 72 hrs by resazurin reduction test; type: functional; conditions: strain 90-13, 72 h
# In short: (§5)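 Trypanosoma brucei brucei 90-13 bloodstream forms, grown in HMI9 with 10% FCS at 37 °C under 5% CO2. Log-phase parasites were seeded at 10^5 cells/mL with or without inhibitor, with stocks prepared in DMSO. After 72 h, resazurin was added and fluorescence was read at 530/590 nm after a further 4 h. Percent growth inhibition was calculated versus drug-free parasites, with DMSO as control.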
# OVCAR-5 = assay: Growth inhibition of human OVCAR5 cells after 48 hrs by SRB assay; type: functional; in short: as §4
# NCI-H460 [5] = assay: Growth inhibition of human NCI-H460 cells after 48 hrs by SRB assay; type: functional; in short: as §4
# M14 = assay: Growth inhibition of human M14 cells after 48 hrs by SRB assay; type: functional; in short: as §4
# PC-3 = assay: Growth inhibition of human PC3 cells after 48 hrs by SRB assay; type: functional; in short: as §4
# NCI-H23 = assay: Growth inhibition of human NCI-H23 cells after 48 hrs by SRB assay; type: functional; in short: as §4
# BT-549 = assay: Growth inhibition of human BT549 cells after 48 hrs by SRB assay; type: functional; in short: as §4
# UACC-62 = assay: Growth inhibition of human UACC62 cells after 48 hrs by SRB assay; type: functional; in short: as §1
# Malme-3M = assay: Growth inhibition of human MALME-3M cells after 48 hrs by SRB assay; type: functional; in short: as §4
# HOP-62 = assay: Growth inhibition of human HOP62 cells after 48 hrs by SRB assay; type: functional; in short: as §4
# UO-31 = assay: Growth inhibition of human UO31 cells after 48 hrs by SRB assay; type: functional; in short: as §1
# TK-10 = assay: Growth inhibition of human TK10 cells after 48 hrs by SRB assay; type: functional; in short: as §1
# MOLT-4 = assay: Growth inhibition of human MOLT4 cells after 48 hrs by SRB assay; type: functional; in short: as §4
# MDA-MB-435 = assay: Growth inhibition of human MDA-MB-435 cells after 48 hrs by SRB assay; type: functional; in short: as §4
# LOX IMVI = assay: Growth inhibition of human LOXIMVI cells after 48 hrs by SRB assay; type: functional; in short: as §4
# OVCAR-3 = assay: Growth inhibition of human OVCAR3 cells after 48 hrs by SRB assay; type: functional; in short: as §4
# MDA-MB-231 = assay: Growth inhibition of human MDA-MB-231/ATCC cells after 48 hrs by SRB assay; type: functional; in short: as §4
# HCT-116 = assay: Growth inhibition of human HCT116 cells after 48 hrs by SRB assay; type: functional; in short: as §4
# NCI-H322M = assay: Growth inhibition of human NCI-H322M cells after 48 hrs by SRB assay; type: functional; in short: as §4
# [6] = test system: Trypanosoma brucei brucei; assay: Antitrypanosomal activity against bloodstream form of Trypanosoma brucei brucei strain 90-13 assessed as inhibition of parasite growth at 10 ug/ml after 72 hrs by resazurin reduction test; type: functional; conditions: strain 90-13, 72 h; in short: as §5
# 786-0 [7] = assay: Growth inhibition of human 786-0 cells after 48 hrs by SRB assay; type: functional; in short: as §4
# SK-MEL-5 = assay: Growth inhibition of human SK-MEL-5 cells after 48 hrs by SRB assay; type: functional; in short: as §4
# SNB-75 = assay: Growth inhibition of human SNB75 cells after 48 hrs by SRB assay; type: functional; in short: as §4
# CAKI-1 = assay: Growth inhibition of human CAKI-1 cells after 48 hrs by SRB assay; type: functional; in short: as §4
# [8] = Acute toxicity in ip dosed white mouse; type: organism-based; conditions: in vivo
# In short: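 White male mice, 23-25 g, dosed intraperitoneally with compound dissolved in 0.9% NaCl saline plus 1-2 drops Polysorbate 80 (Tween-80). Solutions prepared immediately before use. Doses ranged 100-1000 mg/kg, testing 4 or 5 doses with 6 animals per dose. LD50 derived by the Litchfield-Wilcoxon method.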
smiles,measurement,setting,value
Cc1cc(NC(=O)c2cc3ccccc3c(=O)s2)no1,GI50,SR,0.339 µM
same,TGI,SR; read-out: pTGI (converted),> 100 µM
same,growth at 100 µM,SF-268,86%
same,growth at 100 µM,MCF7,85%
same,GI50,[1],30.2 µM
same,TGI,[1]; read-out: pTGI (converted),> 100 µM
same,growth at 100 µM,NCI-H460 [2],31%
O=C(Nc1nc(-c2ccccc2)cs1)c1cc2ccccc2c(=O)s1,pGI50,HOP69,inactive
same,pTGI,HOP69,inactive
same,pGI50,HOP-92,inactive
same,pTGI,HOP-92,inactive
same,pGI50,ACHN,inactive
same,pTGI,ACHN,inactive
same,pGI50,U-251,inactive
same,pTGI,U-251,inactive
same,pGI50,OVCAR-8,inactive
same,pTGI,OVCAR-8,inactive
same,pGI50,SR,inactive
same,pTGI,SR,inactive
same,pGI50,SNB-,inactive
same,pTGI,SNB-,inactive
same,pGI50,NCI-H522,inactive
same,pTGI,NCI-H522,inactive
same,pGI50,NCI/ADR-RES,inactive
same,pTGI,NCI/ADR-RES,inactive
same,pGI50,RXF 393,inactive
same,pTGI,RXF 393,inactive
same,pGI50,HCC 2998,inactive
same,pTGI,HCC 2998,inactive
same,pGI50,CCRF-CEM,inactive
same,pTGI,CCRF-CEM,inactive
same,pGI50,A549,inactive
same,pTGI,A549,inactive
same,pGI50,UACC-257,inactive
same,pTGI,UACC-257,inactive
same,pGI50,Hs-578T,inactive
same,pTGI,Hs-578T,inactive
same,pGI50,EKVX,inactive
same,pTGI,EKVX,inactive
same,pGI50,786-0 [3],inactive
same,pTGI,786-0 [3],inactive
same,pGI50,SF-539,inactive
same,pTGI,SF-539,inactive
same,pGI50,KM12,inactive
same,pTGI,KM12,inactive
same,pGI50,RPMI18226,inactive
same,pTGI,RPMI18226,inactive
same,pGI50,OVCAR-4,inactive
same,pTGI,OVCAR-4,inactive
same,pGI50,SF-295,inactive
same,pTGI,SF-295,inactive
same,inhibition at 1 µg/mL,[4],44.2%
same,pGI50,OVCAR-5,inactive
same,pTGI,OVCAR-5,inactive
same,pGI50,NCI-H460 [5],inactive
same,pTGI,NCI-H460 [5],inactive
same,pGI50,M14,inactive
same,pTGI,M14,inactive
same,pGI50,PC-3,inactive
same,pTGI,PC-3,inactive
same,pGI50,NCI-H23,inactive
same,pTGI,NCI-H23,inactive
same,pGI50,BT-549,inactive
same,pTGI,BT-549,inactive
same,pGI50,UACC-62,inactive
same,pTGI,UACC-62,inactive
same,pGI50,Malme-3M,inactive
same,pTGI,Malme-3M,inactive
same,pGI50,HOP-62,inactive
same,pTGI,HOP-62,inactive
same,pGI50,UO-31,inactive
same,pTGI,UO-31,inactive
same,pGI50,TK-10,inactive
same,pTGI,TK-10,inactive
same,pGI50,MOLT-4,inactive
same,pTGI,MOLT-4,inactive
same,pGI50,MDA-MB-435,inactive
same,pTGI,MDA-MB-435,inactive
same,pGI50,LOX IMVI,inactive
same,pTGI,LOX IMVI,inactive
same,pGI50,OVCAR-3,inactive
same,pTGI,OVCAR-3,inactive
same,pGI50,MDA-MB-231,inactive
same,pTGI,MDA-MB-231,inactive
same,pGI50,HCT-116,inactive
same,pTGI,HCT-116,inactive
same,pGI50,NCI-H322M,inactive
same,pTGI,NCI-H322M,inactive
same,inhibition at 10 µg/mL,[6],7.36%
same,pGI50,786-0 [7],inactive
same,pTGI,786-0 [7],inactive
same,pGI50,SK-MEL-5,inactive
same,pTGI,SK-MEL-5,inactive
same,pGI50,SNB-75,inactive
same,pTGI,SNB-75,inactive
same,pGI50,CAKI-1,inactive
same,pTGI,CAKI-1,inactive
COc1ccc2cc(C(=O)Nc3ccc(S(N)(=O)=O)cc3)sc(=O)c2c1OC,LD50,[8],870 mg/kg
same,growth at 100 µM,SF-268,74%
same,growth at 100 µM,MCF7,72%
same,inhibition at 1 µg/mL,[4],59.8%
same,growth at 100 µM,NCI-H460 [2],97%
same,inhibition at 10 µg/mL,[6],> 50%
O=C(Nc1cccc2ccccc12)c1cc2ccccc2c(=O)s1,LD50,[8],410 mg/kg
same,inhibition at 1 µg/mL,[4],60.8%
same,inhibition at 10 µg/mL,[6],> 50%
